Publication PMC6421850 (The Journal of organic chemistry, 2018)
Read-outs that look alike come from different tables or passages of the source.

Tests used:
[1] = system: MDA-MB-231 (triple-negative breast cancer); assay: Antiproliferative activity, SRB assay, MDA-MB-231; assay type: cell-based, human
MDA-MB-231 cells [2] = assay: Immunocytochemistry; assay type: cell-based, human; conditions: MDA-MB-231, 24 h
How it was run: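 MDA-MB-231 cells were seeded on chamber slides 24 h before a 24 h exposure, with 0.1% DMSO as control. Cells were fixed in 4% paraformaldehyde/PBS and permeabilised with 0.5% Triton X-100. They were probed with mouse anti-α-tubulin, then FITC anti-mouse IgG, with DAPI for nuclei. Confocal projections used 12–18 sections at 0.6–1 μm intervals. Each concentration was repeated at least twice.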

[3] = system: MCF-7 (estrogen receptor-positive and HER2-negative breast cancer); assay: Antiproliferative activity, SRB assay, MCF-7; assay type: cell-based, human
[4] = system: KB-VIN (P-gp-overexpressing MDR subline of KB)
A549 (lung carcinoma) = assay: Antiproliferative activity, SRB assay, A549; assay type: cell-based, human
MDA-MB-231 cells [5] = assay: Cell cycle analysis by flow cytometry; assay type: cell-based, human; conditions: MDA-MB-231, 24 h; for accumulation of sub-G1 cells: dose-dependent; for effect on cell cycle progression: flow cytometry, PI staining; for propidium iodide (PI) signals: higher concentrations
How it was run: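 MDA-MB-231 cells were exposed to test compound for 24 h at the indicated concentrations, with DMSO as vehicle control. DNA content was stained with propidium iodide/RNase. Cell-cycle distribution, including the sub-G1 fraction, was read by flow cytometry.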

[6] = system: KB (epidermoid carcinoma of the nasopharynx); assay: Antiproliferative activity, SRB assay, KB; assay type: cell-based, human; conditions: read-out: IC50 KB
[7] = system: KB-VIN (P-gp-overexpressing MDR subline of KB); assay: Antiproliferative activity, SRB assay, KB-VIN; conditions: read-out: IC50 KB-VIN, 50% reduction relative to untreated cells
[8] = system: all tested human tumor cell lines, including MDR subline; assay: Antiproliferative activity, all tested human tumor cell lines; assay type: cell-based; conditions: read-out: IC50 values against all tested human tumor cell lines
[9] = system: horse's blood (red blood cells); assay: In vitro hemolytic assay; assay type: cell-based; conditions: up to 500 μM
[10] = read-out: IC50 MDA-MB-231, SRB assay, 50% reduction relative to untreated cells
[11] = read-out: IC50 MCF-7, SRB assay, 50% reduction relative to untreated cells
[12] = read-out: IC50 A549, SRB assay, 50% reduction relative to untreated cells
[13] = SRB assay, 50% reduction relative to untreated cells
[14] = Homo sapiens, MDA-MB-231, read-out: IC50 MDA-MB-231
[15] = Homo sapiens, MCF7, read-out: IC50 MCF-7
[16] = Homo sapiens, A549, read-out: IC50 A549

Row | Compound | IC50 [1, 10] [nM] | IC50 [3, 11] [nM] | IC50 (A549 (lung carcinoma); [12]) [nM] | IC50 [6, 13] [nM] | IC50 [8] [nM] | IC50 [1, 14] [nM] | IC50 [3, 15] [nM] | IC50 (A549 (lung carcinoma); [16]) [nM] | IC50 ([6]; Homo sapiens) [nM] | cell morphology (microtubules, chromatin) (MDA-MB-231 cells [2]; 1.5 μM (3-fold IC50)) | cell morphology (microtubules, chromatin) (MDA-MB-231 cells [2]; 4.9 μM (10-fold IC50)) | induction of apoptosis (MDA-MB-231 cells [2]; 1.5 and 4.9 μM) | IC50 [4] [nM] | accumulation of sub-G1 cells (MDA-MB-231 cells [5]) | effect on cell cycle progression (MDA-MB-231 cells [5]) | IC50 [7] [nM] | propidium iodide (PI) signals (MDA-MB-231 cells [5]) | hemolytic activity (in words) [9]
1 | C=CC(=C)CC[C@]1(C)[C@H](C)C[C@H](OC)[C@@]23C(=C[C@H](OC(=O)C(C)C)C[C@@H]12)[C@@H](OC(C)=O)O[C@H]3OC(C)=O [Compound 3, (2R,5S,6S,8R,9R,10S,18R,19S)-18,19-di-O-acetyl-18,19-epoxy-6-methoxy-2-isobutanoyloxycleroda-3,13(16),14-triene] | 490 | 500 | 470 | 450 |  |  |  |  |  | normal morphology with intact nuclei and a clear microtubule network | fragmented and dispersed chromatin (arrowhead) with an apoptotic microtubule array | induced apoptosis in a dose-dependent manner | 490 | significant accumulations of sub-G1 cells | no effect on cell cycle progression |  |  | 
2 | C=CC(=C)CC[C@]1(C)[C@H](C)C[C@H](OC)[C@@]23C(=C[C@H](OC(=O)CC)C[C@@H]12)[C@@H](OC(C)=O)O[C@H]3OC(C)=O [Compound 4, (2R,5S,6S,8R,9R,10S,18R,−19S)-18,19-di-O-acetyl-18,19-epoxy-6-methoxy-2-propionyloxy-cleroda-3,13(16),14-triene] | 4950 | 4940 | 4600 | 5190 |  |  |  |  |  |  |  |  |  |  |  | 4920 |  | 
3 | C=CC(=C)CC[C@]1(C)[C@H](C)C[C@H](OC)[C@@]23C(=C[C@H](OC(=O)[C@@H](C)CC)C[C@@H]12)[C@@H](OC(C)=O)O[C@H]3OC(C)=O [Compound 6, (2R,5S,6S,−8R,9R,10S,18R,19S)-18,19-di-O-acetyl-18,19-epoxy-6-methoxy-2-(2′-methylbutanoyloxy)-cleroda-3,13(16),14-triene] | 4900 | 5820 | 5040 | 5230 |  |  |  |  |  |  |  |  |  |  |  | 5190 |  | 
4 | C=CC(=C)CC[C@]1(C)[C@H](C)C[C@H](OC(=O)CCCCCCCCC)[C@@]23C(=C[C@H](OC(C)=O)C[C@@H]12)[C@@H](OC(C)=O)O[C@H]3OC(C)=O [Compound 9, (2R,5S,6S,8R,9R,10S,18R,19S)-2,18,19-tri-O-acetyl-18,19-epoxy-6-decanoyloxycleroda-cleroda-3,13(16),14-triene] | 20500 | 31700 | 40200 | 19800 |  |  |  |  |  |  |  |  |  |  |  | 39200 |  | 
5 | C=CC(=C)CC[C@]1(C)[C@H](C)C[C@H](OC(=O)CCCCC)[C@@]23C(=C[C@H](O)C[C@@H]12)[C@@H](OC(C)=O)O[C@H]3OC(C)=O [Compound 14, (2R,5S,6S,8R,−9R,10S,18R,19S)-18,19-di-O-acetyl-18,19-epoxy-2-hydroxy-6-hexanoyloxycleroda-3,13(16),14-triene] | 4730 | 5190 | 4760 | 4740 |  |  |  |  |  |  |  |  |  |  |  | 4880 |  | 
6 | C=CC(=C)CC[C@]1(C)[C@H]2C[C@@H](OC(=O)C(C)CC)C=C3[C@H](OC(C)=O)O[C@H](OC(C)=O)[C@@]32[C@H](O)C[C@@H]1C (stereo partly drawn) [Compound 18, caseamembrin E] |  |  |  |  | 400 to 1000 | 400 | 550 | 530 | 430 |  |  |  |  |  |  |  |  | 
7 | CC(=O)O[C@H]1C(=O)[C@@]2(C)[C@H]([C@H](OC(=O)c3ccccc3)[C@]3(O)C[C@H](OC(=O)[C@H](O)[C@@H](NC(=O)c4ccccc4)c4ccccc4)C(C)=C1C3(C)C)[C@]1(OC(C)=O)CO[C@@H]1C[C@@H]2O [Paclitaxel, reference compound] |  |  |  |  |  | 8.36 | 12.1 | 6.53 | 7.07 |  |  |  |  |  |  |  |  | 

Further lines, with some results ahead:

Row | IC50 [1, 10] [nM] | IC50 [3, 11] [nM] | IC50 (A549 (lung carcinoma); [12]) [nM] | IC50 [6, 13] [nM] | IC50 [8] [nM] | IC50 [1, 14] [nM] | IC50 [3, 15] [nM] | IC50 (A549 (lung carcinoma); [16]) [nM] | IC50 ([6]; Homo sapiens) [nM] | Compound | cell morphology (microtubules, chromatin) (MDA-MB-231 cells [2]; 1.5 μM (3-fold IC50)) | cell morphology (microtubules, chromatin) (MDA-MB-231 cells [2]; 4.9 μM (10-fold IC50)) | induction of apoptosis (MDA-MB-231 cells [2]; 1.5 and 4.9 μM) | IC50 [4] [nM] | accumulation of sub-G1 cells (MDA-MB-231 cells [5]) | effect on cell cycle progression (MDA-MB-231 cells [5]) | IC50 [7] [nM] | propidium iodide (PI) signals (MDA-MB-231 cells [5]) | hemolytic activity (in words) [9]
8 | 540 | 890 | 4150 | 730 |  |  |  |  |  | C=CC(=C)CCC1(C)C(C)CC(O)C23C(=CC(OC(=O)C(C)CC)CC12)C(OC(C)=O)OC3OC(C)=O (stereo not drawn) [Compound 17, 18,19-di-O-acetyl-18,19-epoxy-6-hydroxy-2-(2′-methylbutanoyloxy)cleroda-3,13-(16),14-triene] |  |  |  |  | significant accumulations of sub-G1 cells | no effect on cell cycle progression | 4070 | decreased unusually and dramatically in all cells | 
9 | 430 | 440 | 450 | 420 |  |  |  |  |  | C=CC(=C)CCC1(C)C(C)CC(O)C23C(=CC(OC(=O)/C=C/C=C/CCCCC)CC12)C(OC(C)=O)OC3OC(C)=O (stereo not drawn) [Compound 19, corymbulosin A] |  |  |  |  | except with compound 19 | no effect on cell cycle progression | 450 |  | most potent activity but only at the unusually high concentration of 500 μM
10 | 450 | 660 | 580 | 530 |  |  |  |  |  | caseamembrin S [Compound 16] |  |  |  |  | significant accumulations of sub-G1 cells | no effect on cell cycle progression | 900 | decreased unusually and dramatically in all cells | 
